Measurements reported in the array DNA melting data of Ke et al. (doi:10.1101/2024.01.08.574731).

How the values were obtained:
[1] = melting temperature; fluorescence melt of hairpins on a sequencing array, two-state fit, raised by 9.35 °C to match UV melts; settings: sodium 0.088 M
How it was run: (§1)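 To match UV melts, fitted temperatures were raised by 9.35 °C. These fits were bootstrapped two-state models that gave melting temperature and folding enthalpy, combined by inverse variance over four replicates. The input was normalised Cy3 fluorescence of library hairpins with annealed Cy3 and quencher oligos on a sequenced MiSeq flow cell, imaged in 50 mM Na-HEPES pH 8.0, 25 mM NaCl in 2.5 °C steps up to 60 °C.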

[2] = folding enthalpy; higher = less favourable; fluorescence melt of hairpins on a sequencing array, two-state fit; settings: sodium 0.088 M
How it was run: as §1

Sequence | Tm [1] [°C] | folding enthalpy [2] [kcal/mol]
GGACCTGGAAACAGGTCC (((((((....))))))) | 68.7 | -28.2
GGACCTGGAAACAGGTTC (.(((((....))))).) | 52.7 | -27.5
GGACCTGGAAACGGGTTC (.(((.(....).))).) | 38.6 | -26.6
GGACGAGGAAACTCGTCC (((((((....))))))) | 68.8 | -44.4
GGACGAGGAAACTCGTTC (.(((((....))))).) | 51.6 | -32.5
GGACGAGGAAACTTGTCC ((((.((....)).)))) | 50.7 | -43.5
GGACGCCGAAAGGCCTCC (((.(((....))).))) | 44.5 | -19.1
GGACGCGAAAGCGGTCC ((((((....))).))) | 68.8 | -21.2
GGACGCGGAAACACGTCC (((((.(....).))))) | 54.8 | -38.9
GGACGGCGAAAGCCATCC (((.(((....))).))) | 50 | -23.7
GGACGGCGAAAGCCCTCC (((.(((....))).))) | 41.4 | -20.5
GGACGGGCGAAAGCCTCC (((..(((....)))))) | 33.7 | -10.5
GGACGGGGAAACCCGCCC ((.((((....)))).)) | 58.7 | -34.1
GGACGGGGAAACTCGTCC (((((.(....).))))) | 58 | -41
GGACGTCCGAAAGGATCC (((..(((....)))))) | 25.8 | -14.9
GGACGTGGAAACACATCC (((.(((....))).))) | 41.1 | -25.9
GGACGTGGAAACATGTCC ((((.((....)).)))) | 53.7 | -38.5
GGACTAGAAATAGTCC ((((((....)))))) | 52.9 | -33
GGACTCCGAAAGGACTCC (((.(((....))).))) | 39.2 | -21.1
GGACTCGAAAGAGGTCC ((((((....))).))) | 52.4 | -35.2
GGACTCGAAAGAGTTCC ((((((....))).))) | 50.3 | -21.2
GGACTGCGAAAGCAATCC (((.(((....))).))) | 47.8 | -12.7
GGACTTGGAAACAAGTTC (.(((((....))))).) | 47.5 | -29.8

Sequence | Tm [1] [°C] | folding enthalpy [2] [kcal/mol]
GGAGACGAAAGTCAGTCC ((((((....)))..))) | 31.6 | -13.6
GGAGACGAAAGTCCTCC ((((((....))).))) | 48.7 | -25
GGAGACGAAAGTCGTCC ((((((....))).))) | 49.5 | -14.3
GGAGACGAAAGTCTATCC ((((((....)))..))) | 32.8 | -12.5
GGAGACGAAAGTCTCTCC ((((((....)))..))) | 54.5 | -9.83
GGAGACGAAAGTCTTTCC ((((((....)))..))) | 32.6 | -10.9
GGAGACGGAAACATCTCC (((((.(....).))))) | 39.5 | -31.8
GGAGACGGAAACGTCCCC ((.((((....)))).)) | 49.2 | -20.1
GGAGACGGAAACGTTTCC (((.(((....))).))) | 49.5 | -30.3
GGAGAGGGAAACCTCCCC ((.((((....)))).)) | 39.9 | -16.2
GGAGAGGGAAACCTCTCC (((((((....))))))) | 63.3 | -46.6
GGAGATGGAAACATCTTC (.(((((....))))).) | 44.6 | -26.2
GGAGCACGAAAGTGTTCC (((.(((....))).))) | 58.8 | -39.8
GGAGCCCCGAAAGGGTCC (((..(((....)))))) | 47.4 | -20.4
GGAGCCGGAAACGGCCCC ((.((((....)))).)) | 58.5 | -15.5
GGAGCGGGAAACCACTCC ((((.((....)).)))) | 49.2 | -34.7
GGAGCTACGAAAGTATCC (((..(((....)))))) | 19.7 | -5.61
GGAGCTCCGAAAGGATCC (((..(((....)))))) | 30.5 | -10.9
GGAGCTGGAAACAGCTTC (.(((((....))))).) | 53.1 | -26.4
GGAGGAACGAAAGTTTCC (((..(((....)))))) | 30.4 | -16.2
GGAGGACGAAAGTCGTCC (((.(((....))).))) | 59.4 | -28.9
GGAGGAGGAAACCCCTCC (((((.(....).))))) | 48.1 | -26.7
GGAGGAGGAAACTCCTCC (((((((....))))))) | 65.9 | -40.3
